Source: ChEMBL document CHEMBL1142361, “Phenylglycine and phenylalanine derivatives as potent and selective HDAC1 inhibitors (SHI-1)” (Bioorg Med Chem Lett, 2008)
Converted amounts (≈) assume the structure as drawn. Values belong to the compound of their own block, whether it stands above or below them.

What was measured:
[1] = Log D at pH 7 by HPLC; format: physicochemical; details: buffer
HCT-116 = assay: Antiproliferative activity against human HCT116 cells after 72 hrs; format: functional
[2] = molecular target: Histone deacetylase 3 (Homo sapiens) (UniProt O15379); assay: Inhibition of HDAC3
[3] = molecular target: Histone deacetylase 4 (Homo sapiens) (UniProt P56524); assay: Inhibition of HDAC4
[4] = molecular target: Histone deacetylase 5 (Homo sapiens) (UniProt Q9UQL6); assay: Inhibition of HDAC5
[5] = molecular target: T1, Protein deacetylase HDAC6 (Homo sapiens) (UniProt Q9UBN7); assay: Inhibition of HDAC6
T1 sequence (whole entry): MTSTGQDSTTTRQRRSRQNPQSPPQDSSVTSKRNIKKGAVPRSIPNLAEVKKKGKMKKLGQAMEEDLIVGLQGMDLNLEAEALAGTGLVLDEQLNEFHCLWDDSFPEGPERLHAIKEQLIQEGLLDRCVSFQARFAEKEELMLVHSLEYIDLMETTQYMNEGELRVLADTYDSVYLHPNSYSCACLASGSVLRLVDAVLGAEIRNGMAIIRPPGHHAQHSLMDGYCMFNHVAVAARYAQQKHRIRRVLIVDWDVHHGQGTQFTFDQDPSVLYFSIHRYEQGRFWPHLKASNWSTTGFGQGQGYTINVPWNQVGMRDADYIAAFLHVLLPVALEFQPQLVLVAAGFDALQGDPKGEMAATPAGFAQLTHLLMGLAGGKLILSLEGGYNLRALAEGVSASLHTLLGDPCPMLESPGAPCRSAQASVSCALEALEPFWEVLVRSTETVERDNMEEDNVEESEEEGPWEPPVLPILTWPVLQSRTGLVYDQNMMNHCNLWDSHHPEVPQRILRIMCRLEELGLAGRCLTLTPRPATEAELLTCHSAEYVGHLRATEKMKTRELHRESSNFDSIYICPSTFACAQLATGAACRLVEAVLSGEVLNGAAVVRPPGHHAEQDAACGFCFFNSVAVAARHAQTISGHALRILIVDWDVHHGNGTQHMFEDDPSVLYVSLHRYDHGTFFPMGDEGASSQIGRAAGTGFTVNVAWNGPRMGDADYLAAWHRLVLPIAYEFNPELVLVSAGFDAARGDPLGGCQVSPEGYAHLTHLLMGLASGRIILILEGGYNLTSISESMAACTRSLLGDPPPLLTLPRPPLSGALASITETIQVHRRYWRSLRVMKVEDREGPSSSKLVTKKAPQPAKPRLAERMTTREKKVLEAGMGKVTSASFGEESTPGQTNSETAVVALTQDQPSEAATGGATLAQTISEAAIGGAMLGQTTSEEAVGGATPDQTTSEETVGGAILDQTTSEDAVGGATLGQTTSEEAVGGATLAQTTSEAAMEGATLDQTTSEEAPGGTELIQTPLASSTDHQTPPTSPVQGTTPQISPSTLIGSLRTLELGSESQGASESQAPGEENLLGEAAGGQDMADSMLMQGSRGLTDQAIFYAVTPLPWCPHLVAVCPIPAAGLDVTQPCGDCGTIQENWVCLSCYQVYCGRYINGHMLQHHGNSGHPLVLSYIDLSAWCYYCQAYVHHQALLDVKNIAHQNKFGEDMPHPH

[6] = molecular target: T2, Histone deacetylase 7 (Homo sapiens) (UniProt Q8WUI4); assay: Inhibition of HDAC7
T2 sequence (whole entry): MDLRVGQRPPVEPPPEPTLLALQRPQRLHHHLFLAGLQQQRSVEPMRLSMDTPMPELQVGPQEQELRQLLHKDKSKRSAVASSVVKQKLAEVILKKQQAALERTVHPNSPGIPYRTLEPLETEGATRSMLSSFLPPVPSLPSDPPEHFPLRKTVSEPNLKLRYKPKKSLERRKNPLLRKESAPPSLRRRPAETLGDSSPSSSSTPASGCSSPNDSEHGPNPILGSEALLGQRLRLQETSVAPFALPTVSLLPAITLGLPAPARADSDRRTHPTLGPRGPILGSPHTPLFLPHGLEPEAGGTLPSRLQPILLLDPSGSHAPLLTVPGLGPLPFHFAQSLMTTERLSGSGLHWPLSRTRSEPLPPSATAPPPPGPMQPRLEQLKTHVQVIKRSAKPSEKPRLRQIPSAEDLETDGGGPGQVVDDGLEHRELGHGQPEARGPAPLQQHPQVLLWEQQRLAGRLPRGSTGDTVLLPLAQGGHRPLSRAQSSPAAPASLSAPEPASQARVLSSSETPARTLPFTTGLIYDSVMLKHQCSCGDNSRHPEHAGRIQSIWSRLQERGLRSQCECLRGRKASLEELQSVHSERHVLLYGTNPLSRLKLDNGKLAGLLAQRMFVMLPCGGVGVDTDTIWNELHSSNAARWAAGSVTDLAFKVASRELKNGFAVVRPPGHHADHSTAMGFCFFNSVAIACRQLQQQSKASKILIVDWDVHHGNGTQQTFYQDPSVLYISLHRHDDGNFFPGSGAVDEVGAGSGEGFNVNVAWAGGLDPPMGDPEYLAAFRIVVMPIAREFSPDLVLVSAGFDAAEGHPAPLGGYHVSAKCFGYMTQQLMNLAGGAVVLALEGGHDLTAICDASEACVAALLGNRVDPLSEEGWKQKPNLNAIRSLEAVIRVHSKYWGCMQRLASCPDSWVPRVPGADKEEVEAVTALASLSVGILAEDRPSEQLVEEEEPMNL

[7] = molecular target: T3, Histone deacetylase 8 (Homo sapiens) (UniProt Q9BY41); assay: Inhibition of HDAC8
T3 sequence (whole entry): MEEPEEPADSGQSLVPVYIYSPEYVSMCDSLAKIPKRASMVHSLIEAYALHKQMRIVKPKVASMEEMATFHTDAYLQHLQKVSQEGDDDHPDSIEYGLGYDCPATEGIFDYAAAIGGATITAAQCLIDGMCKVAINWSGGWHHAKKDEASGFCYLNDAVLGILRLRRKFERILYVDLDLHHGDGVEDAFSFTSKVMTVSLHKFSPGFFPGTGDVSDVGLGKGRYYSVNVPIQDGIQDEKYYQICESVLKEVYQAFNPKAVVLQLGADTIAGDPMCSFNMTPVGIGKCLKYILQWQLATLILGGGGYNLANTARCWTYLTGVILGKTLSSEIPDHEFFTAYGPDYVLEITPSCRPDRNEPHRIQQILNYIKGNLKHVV

[8] = molecular target: T4, Histone deacetylase 11 (Homo sapiens) (UniProt Q96DB2); assay: Inhibition of HDAC11
T4 sequence (whole entry): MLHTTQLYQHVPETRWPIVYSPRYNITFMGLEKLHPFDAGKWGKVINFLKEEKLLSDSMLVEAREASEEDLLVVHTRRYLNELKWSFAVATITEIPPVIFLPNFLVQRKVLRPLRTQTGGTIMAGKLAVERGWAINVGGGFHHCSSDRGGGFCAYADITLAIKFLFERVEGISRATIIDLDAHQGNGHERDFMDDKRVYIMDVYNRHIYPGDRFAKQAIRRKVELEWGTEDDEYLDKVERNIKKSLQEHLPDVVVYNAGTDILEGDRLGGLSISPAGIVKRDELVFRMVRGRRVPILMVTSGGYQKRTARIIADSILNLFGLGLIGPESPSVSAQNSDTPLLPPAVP

[9] = Selectivity for HDAC1 over HDAC2
[10] = Selectivity for HDAC1 over HDAC3
[11] = Selectivity for HDAC1 over HDAC4
[12] = Selectivity for HDAC1 over HDAC5
[13] = Selectivity for HDAC1 over HDAC6
[14] = Selectivity for HDAC1 over HDAC7
[15] = Selectivity for HDAC1 over HDAC8
[16] = Selectivity for HDAC1 over HDAC11
[17] = Clearance in rat at 2 mg/kg, iv and 4 mg/kg, po; format: ADME, organism-based; details: in vivo
[18] = Volume of distribution at steady state in rat at 2 mg/kg, iv and 4 mg/kg, po; format: ADME, organism-based; details: in vivo, read-out: Vdss
[19] = Half life in rat at 2 mg/kg, iv and 4 mg/kg, po; format: ADME, organism-based; details: in vivo
[20] = Bioavailability in rat at 4 mg/kg, po; format: ADME, organism-based; details: in vivo
[21] = Clearance in dog at 0.5 mg/kg, iv and 1 mg/kg, po; format: ADME, organism-based, Canis lupus familiaris; details: in vivo
[22] = Volume of distribution at steady state in dog at 0.5 mg/kg, iv and 1 mg/kg, po; format: ADME, organism-based, Canis lupus familiaris; details: in vivo, read-out: Vdss
[23] = Half life in dog at 0.5 mg/kg, iv and 1 mg/kg, po; format: ADME, organism-based, Canis lupus familiaris; details: in vivo
[24] = Bioavailability in dog at 1 mg/kg, po; format: ADME, organism-based, Canis lupus familiaris; details: in vivo
[25] = Clearance in rhesus monkey at 0.5 mg/kg, iv and 1 mg/kg, po; format: ADME, organism-based, Macaca mulatta; details: in vivo
[26] = Volume of distribution at steady state in rhesus monkey at 0.5 mg/kg, iv and 1 mg/kg, po; format: ADME, organism-based, Macaca mulatta; details: in vivo, read-out: Vdss
[27] = Half life in rhesus monkey at 0.5 mg/kg, iv and 1 mg/kg, po; format: ADME, organism-based, Macaca mulatta; details: in vivo
[28] = Bioavailability in rhesus monkey at 1 mg/kg, po; format: ADME, organism-based, Macaca mulatta; details: in vivo
[29] = Drug level in HCT116 cells xenografted mouse plasma at 65 mg/kg, ip qd after 2 hrs on day 21; format: ADME, organism-based, HCT-116; parameters: dose 65 mg/kg, route intraperitoneal
How it was run: (§1)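 Mice bearing HCT116 xenografts were dosed ip in a 21-day study at 50, 65 and 80 mg/kg alongside vehicle. Plasma drug levels were measured 2, 4 and 24 h post-dose.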

[30] = Drug level in HCT116 cells xenografted mouse plasma at 65 mg/kg, ip qd after 4 hrs on day 21; format: ADME, organism-based, HCT-116; parameters: dose 65 mg/kg, route intraperitoneal; how it was run: as §1
[31] = Drug level in HCT116 cells xenografted mouse plasma at 65 mg/kg, ip qd after 24 hrs on day 21; format: ADME, organism-based, HCT-116; parameters: dose 65 mg/kg, route intraperitoneal; how it was run: as §1
[32] = Aqueous solubility at pH 7 by HPLC; format: physicochemical; details: buffer
How it was run: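 A 200 µM sample in PBS-buffered water at pH 7 was agitated 24 h at room temperature and then filtered. A 100 µM reference was fully dissolved in MeOH:MeCN:DMSO (8:1:1). Both were run by the same high-throughput HPLC method, and the peak areas were compared to give the dissolved concentration. The assay caps at 200 µM.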

[33] = Drug level in HCT116 cells xenografted mouse plasma at ip qd after 2 hrs on day 21
[34] = Drug level in HCT116 cells xenografted mouse plasma at ip qd after 4 hrs on day 21
[35] = Drug level in HCT116 cells xenografted mouse plasma at ip qd after 24 hrs on day 21

Chain of Histone deacetylase 4 (Homo sapiens) (P56524 whole entry): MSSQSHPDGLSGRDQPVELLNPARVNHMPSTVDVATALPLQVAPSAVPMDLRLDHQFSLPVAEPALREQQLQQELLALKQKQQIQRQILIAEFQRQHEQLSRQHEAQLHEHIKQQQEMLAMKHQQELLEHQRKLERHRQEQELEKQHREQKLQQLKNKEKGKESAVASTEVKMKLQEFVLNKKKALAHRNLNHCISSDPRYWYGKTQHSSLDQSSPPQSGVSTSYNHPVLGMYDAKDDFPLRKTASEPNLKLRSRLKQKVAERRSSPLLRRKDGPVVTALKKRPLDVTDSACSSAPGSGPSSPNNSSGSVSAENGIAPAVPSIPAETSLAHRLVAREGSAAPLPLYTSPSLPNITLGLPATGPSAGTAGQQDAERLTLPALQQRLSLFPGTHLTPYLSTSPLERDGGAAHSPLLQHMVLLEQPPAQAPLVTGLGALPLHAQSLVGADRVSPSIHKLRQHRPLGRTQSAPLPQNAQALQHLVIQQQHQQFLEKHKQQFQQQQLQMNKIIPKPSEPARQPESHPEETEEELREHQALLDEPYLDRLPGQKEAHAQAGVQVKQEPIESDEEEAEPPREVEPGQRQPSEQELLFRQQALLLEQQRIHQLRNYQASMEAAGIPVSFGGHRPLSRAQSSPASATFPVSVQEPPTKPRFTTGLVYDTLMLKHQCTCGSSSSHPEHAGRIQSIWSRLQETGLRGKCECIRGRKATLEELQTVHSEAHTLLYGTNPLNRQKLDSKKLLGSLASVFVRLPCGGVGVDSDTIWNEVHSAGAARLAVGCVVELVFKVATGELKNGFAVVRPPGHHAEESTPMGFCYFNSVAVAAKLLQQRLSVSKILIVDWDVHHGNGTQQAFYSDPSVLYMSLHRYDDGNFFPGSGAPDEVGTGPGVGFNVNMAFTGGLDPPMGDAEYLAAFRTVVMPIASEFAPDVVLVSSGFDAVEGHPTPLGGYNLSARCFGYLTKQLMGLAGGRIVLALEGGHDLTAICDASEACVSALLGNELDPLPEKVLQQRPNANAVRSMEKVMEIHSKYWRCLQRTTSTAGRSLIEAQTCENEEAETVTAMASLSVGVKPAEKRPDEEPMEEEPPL
Chain of Histone deacetylase 5 (Homo sapiens) (Q9UQL6 whole entry): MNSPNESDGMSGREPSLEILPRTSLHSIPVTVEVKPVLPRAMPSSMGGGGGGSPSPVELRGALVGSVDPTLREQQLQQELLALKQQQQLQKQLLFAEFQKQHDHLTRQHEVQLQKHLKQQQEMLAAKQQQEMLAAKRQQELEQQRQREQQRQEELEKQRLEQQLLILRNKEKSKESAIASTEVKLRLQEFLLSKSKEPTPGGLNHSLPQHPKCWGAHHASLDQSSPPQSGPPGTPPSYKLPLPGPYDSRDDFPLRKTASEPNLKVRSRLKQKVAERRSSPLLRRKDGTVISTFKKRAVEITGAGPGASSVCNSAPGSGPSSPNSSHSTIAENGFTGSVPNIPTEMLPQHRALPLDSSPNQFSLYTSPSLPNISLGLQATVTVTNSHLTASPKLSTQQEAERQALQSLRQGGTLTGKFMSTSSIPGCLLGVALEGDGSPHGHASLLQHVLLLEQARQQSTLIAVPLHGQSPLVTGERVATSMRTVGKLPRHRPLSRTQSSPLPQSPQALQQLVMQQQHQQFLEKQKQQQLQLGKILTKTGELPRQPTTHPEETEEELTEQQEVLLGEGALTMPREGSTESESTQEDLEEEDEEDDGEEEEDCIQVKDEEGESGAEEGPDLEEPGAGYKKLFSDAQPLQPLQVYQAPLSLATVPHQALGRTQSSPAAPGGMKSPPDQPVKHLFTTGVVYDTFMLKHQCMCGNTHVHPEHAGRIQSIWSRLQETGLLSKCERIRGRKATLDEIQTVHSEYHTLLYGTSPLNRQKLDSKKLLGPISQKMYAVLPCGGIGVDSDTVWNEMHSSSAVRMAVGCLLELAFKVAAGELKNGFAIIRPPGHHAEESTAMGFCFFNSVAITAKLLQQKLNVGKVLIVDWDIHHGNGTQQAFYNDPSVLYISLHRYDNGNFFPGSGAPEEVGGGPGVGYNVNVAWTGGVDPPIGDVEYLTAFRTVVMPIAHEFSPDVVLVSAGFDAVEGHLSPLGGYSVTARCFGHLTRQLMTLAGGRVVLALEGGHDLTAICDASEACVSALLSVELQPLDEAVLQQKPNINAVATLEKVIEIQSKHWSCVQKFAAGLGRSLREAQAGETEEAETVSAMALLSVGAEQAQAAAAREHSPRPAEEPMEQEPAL
Chain of Histone deacetylase 3 (Homo sapiens) (O15379 whole entry): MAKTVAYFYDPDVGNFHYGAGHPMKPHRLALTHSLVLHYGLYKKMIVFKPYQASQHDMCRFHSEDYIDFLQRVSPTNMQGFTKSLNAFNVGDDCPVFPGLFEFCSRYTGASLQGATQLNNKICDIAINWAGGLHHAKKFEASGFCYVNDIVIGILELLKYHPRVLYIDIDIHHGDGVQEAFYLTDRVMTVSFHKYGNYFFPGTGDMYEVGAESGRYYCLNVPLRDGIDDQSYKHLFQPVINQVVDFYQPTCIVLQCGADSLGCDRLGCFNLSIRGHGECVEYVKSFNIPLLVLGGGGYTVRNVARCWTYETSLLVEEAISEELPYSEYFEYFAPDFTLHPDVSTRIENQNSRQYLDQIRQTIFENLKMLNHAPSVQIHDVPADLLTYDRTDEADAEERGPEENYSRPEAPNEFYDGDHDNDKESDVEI

logD [1]: 1.57
Activity [2]: 3.4 µM
Activity [3]: > 50 µM
Activity [4]: > 50 µM
Activity [5]: > 50 µM
Activity [6]: > 50 µM
Activity [7]: 35 µM
Activity [8]: 3.6 µM
Selectivity ratio [9]: 13
Selectivity ratio [10]: 340
Selectivity ratio [11]: > 5000
Selectivity ratio [12]: > 5000
Selectivity ratio [13]: > 5000
Selectivity ratio [14]: > 5000
Selectivity ratio [15]: 3500
Selectivity ratio [16]: 360
clearance [17]: 38 mL/min/kg
Vd [18]: 7.6 L/kg
half-life [19]: 5.9 h
bioavailability [20]: 27%
clearance [21]: 11 mL/min/kg
Vd [22]: 3.2 L/kg
half-life [23]: 5.4 h
bioavailability [24]: 17%
clearance [25]: 16 mL/min/kg
Vd [26]: 1.6 L/kg
half-life [27]: 1.6 h
bioavailability [28]: 5%
concentration at 2 h [29]: 28.6 µM
concentration at 4 h [30]: 10 µM
concentration at 24 h [31]: 0.02 µM
solubility [32]: 185 µM (≈ 70.4 µg/mL)
concentration at 2 h [33]: 17.9 µM
concentration at 4 h [34]: 4.1 µM
concentration at 24 h [35]: 0.01 µM
Compound: CNC(=O)C(N)c1ccc(C(=O)Nc2cc(-c3cccs3)ccc2N)cc1 (stereo not given)
Activity (HCT-116): 450 nM

Compound: CNC(=O)NC(C(=O)NC)c1ccc(C(=O)Nc2cc(-c3cccs3)ccc2N)cc1 (stereo not given)
Activity (HCT-116): 960 nM

Compound: NC(=O)[C@H](N)Cc1ccc(C(=O)Nc2cc(-c3cccs3)ccc2N)cc1
Activity (HCT-116): 390 nM

Compound: CNC(=O)C(NC(=O)OC)c1ccc(C(=O)Nc2cc(-c3cccs3)ccc2N)cc1 (stereo not given)
Activity (HCT-116): 410 nM

Compound: NC(=O)[C@@H](N)c1ccc(C(=O)Nc2cc(-c3cccs3)ccc2N)cc1
Activity (HCT-116): 510 nM

Compound: Nc1ccc(-c2ccccc2)cc1NC(=O)c1ccccc1
Activity (HCT-116): 1700 nM

logD [1]: 2.7
Compound: Nc1ccc(-c2cccs2)cc1NC(=O)c1ccccc1
Activity (HCT-116): 720 nM

Compound: Nc1ccc(-c2cccs2)cc1NC(=O)c1ccc(C(N)C(=O)O)cc1 (stereo not given)
Activity (HCT-116): >20000 nM

Compound: NC(=O)[C@H](N)c1ccc(C(=O)Nc2cc(-c3cccs3)ccc2N)cc1
Activity (HCT-116): 350 nM
